Results from different studies.
Compare with care: the assays were run in different laboratories.
Target: Serine/threonine-protein kinase MARK2 (MARK2, Homo sapiens, UniProt Q7KZI7)

Structure (SMILES)	assay	setting	measurement	value
COc1ccc2oc(-c3ccc4nc(N)oc4c3)c/c(=N\c3ccccc3NC(=O)CCN)c2c1	binding	1 µM	remaining binding	97%
Cc1cc(O)c(-c2ccc([C@@H](C)CN(C)C)cc2)c2c1[nH]c(=O)c1sccc12	enzyme activity, inhibitor	0.1 µM	inhibition	4.31%
C=CC(=O)N1CCC([C@@H]2CCNc3c(C(N)=O)c(-c4ccc(Oc5ccccc5)cc4)nn32)CC1	enzyme activity, inhibitor	1 µM	inhibition	0%
CCCCC(=O)Nc1ccc(-c2ccc3ncn(CCC)c(=O)c3c2)cn1	binding, competition with immobilised ligand	0.5 µM	remaining binding	92%
Cc1ccc(NC(=O)c2ccnc(C(F)(F)F)c2)cc1-c1cc(OCCO)nc(N2CCOCC2)c1	binding	1 µM	remaining binding	99%
C=CC(=O)N1CCC[C@@H](n2nc(-c3ccc(Oc4ccccc4)cc3)c3c(N)ncnc32)C1	enzyme activity, inhibitor	1 µM	inhibition	10%
COc1ccc2[nH]c3c4[nH]c5ccc(OC)cc5c4c4c(c3c2c1)C(=O)NC4=O	binding	1 µM	remaining binding	71%
C1=C/COCc2cc(ccc2OCCN2CCCC2)Nc2nccc(n2)-c2cccc(c2)COC/1	binding	0.1 µM	remaining binding	66%
